Experimental data taken from ChEMBL document CHEMBL5385870, “Amide containing NBTI antibacterials with reduced hERG inhibition, retained antimicrobial activity against gram-positive bacteria and in vivo efficacy” (Eur J Med Chem, 2023).
Values after ≈ are worked out from the molar mass of the structure shown. Active and inactive are the calls of the source. The calls are words filed in the database; no cut-off is given here.

What was measured:
[1] = tested on: Staphylococcus aureus; test: Bactericidal activity against methicillin-resistant Staphylococcus aureus ATCC 43300 at 8 times MIC measured for 6 hrs by time-kill kinetics based analysis; type: functional, organism-based
[2] = tested on: Staphylococcus aureus; test: Bactericidal activity against methicillin-resistant Staphylococcus aureus ATCC 43300 at 4 times MIC measured for 24 hrs by time-kill kinetics based analysis; type: functional, organism-based
[3] = Induction of drug resistance methicillin-resistant Staphylococcus aureus measured after 14 passages incubated for 20 hrs by microbroth dilution method; type: functional
In short: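 For serial passage, MRSA was run through daily broth-microdilution MIC tests. Cells from the ½× MIC wells were harvested, adjusted to 10^5 CFU/mL and used to inoculate the next passage, for 14 days. Triplicates, with ciprofloxacin as comparator, and the experiment was repeated twice.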

[4] = tested on: Staphylococcus aureus; test: Bactericidal activity against methicillin-resistant Staphylococcus aureus at 8 times MIC measured by time-kill kinetics based analysis
[5] = tested on: Escherichia coli; test: Antimicrobial activity against Escherichia coli N43 assessed as reduction in bacterial growth incubated for 20 hrs by broth microdilution analysis; type: functional
[6] = tested on: Klebsiella pneumoniae; test: Antimicrobial activity against Klebsiella pneumoniae assessed as reduction in bacterial growth incubated for 20 hrs by broth microdilution analysis; type: functional
[7] = Antimicrobial activity against Salmonella alachua RDK 030c assessed as reduction in bacterial growth incubated for 20 hrs by broth microdilution analysis; type: functional
[8] = tested on: Staphylococcus aureus; test: Antimicrobial activity against cefoxitin/gentamicin/kanamycin/rifampicin/streptomycin/sulfamethoxazole/tetracycline-resistant Staphylococcus aureus assessed as reduction in bacterial growth incubated for 20 hrs by broth microdilution analysis; type: functional
In short: (§1)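 MIC was determined by broth microdilution per CLSI/EUCAST. Inoculum was 10^5 CFU/mL in cation-adjusted Mueller-Hinton broth with TES, with compounds in DMSO, incubated 20 h at 35 °C. MIC was read visually as the lowest concentration without turbidity. Tetracycline was the plate control.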

[9] = tested on: Staphylococcus aureus; test: Antibacterial activity against Methicillin-resistant Staphylococcus aureus BAA-1717 infected in CD-1 mouse thigh infection model assessed as reduction in bacterial load at 50 mg/kg, ip […]; type: functional
[10] = tested on: Pseudomonas aeruginosa; test: Antimicrobial activity against Pseudomonas aeruginosa RDK 184 assessed as reduction in bacterial growth incubated for 20 hrs by broth microdilution analysis; type: functional
[11] = tested on: Staphylococcus aureus; test: Antimicrobial activity against cefoxitin/ciprofloxacin/clindamycin/erythromycin/tetracycline/thiamulin/trimethoprim-resistant Staphylococcus aureus assessed as reduction in bacterial growth incubated for 20 hrs by broth microdilution analysis; type: functional; in short: as §1
[12] = tested on: Escherichia coli; test: Antimicrobial activity against Escherichia coli D22 assessed as reduction in bacterial growth incubated for 20 hrs by broth microdilution analysis; type: functional
[13] = target: Voltage-gated inwardly rectifying potassium channel KCNH2 (Homo sapiens, UniProt Q12809); test: Inhibition of hERG fluorescence polarization assay; type: toxicity
[14] = tested on: Staphylococcus aureus; test: Antimicrobial activity against Staphylococcus aureus ATCC 29213 assessed as reduction in bacterial growth incubated for 20 hrs by broth microdilution analysis; type: functional; in short: as §1
[15] = tested on: Escherichia coli; test: Antimicrobial activity against Escherichia coli ATCC 25922 assessed as reduction in bacterial growth incubated for 20 hrs by broth microdilution analysis; type: functional

Chain of Voltage-gated inwardly rectifying potassium channel KCNH2 (Q12809 whole entry): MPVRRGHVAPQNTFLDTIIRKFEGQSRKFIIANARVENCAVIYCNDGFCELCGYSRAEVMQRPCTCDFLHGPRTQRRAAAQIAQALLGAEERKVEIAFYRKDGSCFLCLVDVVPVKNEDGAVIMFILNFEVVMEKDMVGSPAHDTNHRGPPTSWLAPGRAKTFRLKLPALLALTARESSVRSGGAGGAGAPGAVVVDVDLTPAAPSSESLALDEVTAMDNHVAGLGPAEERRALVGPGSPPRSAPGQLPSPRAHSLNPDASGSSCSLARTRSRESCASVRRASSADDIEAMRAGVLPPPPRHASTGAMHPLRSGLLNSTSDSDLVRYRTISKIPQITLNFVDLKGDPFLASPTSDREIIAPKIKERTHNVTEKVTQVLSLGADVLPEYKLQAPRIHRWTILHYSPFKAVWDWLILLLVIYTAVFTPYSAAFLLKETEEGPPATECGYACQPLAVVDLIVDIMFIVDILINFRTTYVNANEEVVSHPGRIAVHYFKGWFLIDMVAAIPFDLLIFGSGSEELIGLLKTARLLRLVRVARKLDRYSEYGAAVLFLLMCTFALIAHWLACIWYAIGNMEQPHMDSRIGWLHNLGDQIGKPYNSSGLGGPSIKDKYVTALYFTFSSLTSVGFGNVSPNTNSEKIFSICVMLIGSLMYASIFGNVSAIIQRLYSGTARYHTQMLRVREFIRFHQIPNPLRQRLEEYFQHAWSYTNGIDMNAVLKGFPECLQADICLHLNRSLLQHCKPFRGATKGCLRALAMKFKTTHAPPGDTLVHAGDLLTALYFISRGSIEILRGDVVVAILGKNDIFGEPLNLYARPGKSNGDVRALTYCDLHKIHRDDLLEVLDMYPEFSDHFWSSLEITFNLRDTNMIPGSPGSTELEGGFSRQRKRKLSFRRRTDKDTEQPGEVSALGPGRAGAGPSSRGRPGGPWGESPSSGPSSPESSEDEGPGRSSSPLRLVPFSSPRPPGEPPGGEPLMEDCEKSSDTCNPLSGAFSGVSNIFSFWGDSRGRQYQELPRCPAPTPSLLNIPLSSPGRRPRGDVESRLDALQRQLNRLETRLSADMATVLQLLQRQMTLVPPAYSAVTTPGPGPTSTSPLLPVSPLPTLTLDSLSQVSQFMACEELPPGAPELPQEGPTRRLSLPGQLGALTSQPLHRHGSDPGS

Row | Structure (SMILES) | Activity [1] | Activity [2] | MIC [3] [µg/mL] | Activity [4] | MIC [5] [µM] | MIC [6] [µM] | MIC [7] [µM] | MIC [8] [µM] | Activity [9] [log10CFU/g] | MIC [10] [µM] | MIC [11] [µM] | MIC [12] [µM] | IC50 [13] [µM] | MIC [14] [µM] | MIC [15] [µM]
1 | O=C(O)c1cn(C2CC2)c2cc(N3CCNCC3)c(F)cc2c1=O [CIPROFLOXACIN] | Active | Active | 2 (≈ 6.04 µM) | Active | – | – | – | – | – | – | – | – | – | – | –
2 | O=c1ccc2ncc(=O)n3c2n1C[C@H]3CN1CCC(NCc2cc3c(cn2)OCCC3)CC1 [GEPOTIDACIN] | – | – | – | – | 0.036 (≈ 0.0161 µg/mL) | 17.8 (≈ 7.98 µg/mL) | 8.92 (≈ 4 µg/mL) | 0.279 (≈ 0.125 µg/mL) | 6.52 | 17.8 (≈ 7.98 µg/mL) | 0.138 (≈ 0.0619 µg/mL) | 0.279 (≈ 0.125 µg/mL) | > 30 | 0.279 (≈ 0.125 µg/mL) | 2.23 (≈ 1 µg/mL)
